The results in this text go back to the EternaBench riboswitch data.

The data set deals with MS2 coat protein. The data set can be described thus: apparent Kd, MS2 coat protein; higher = weaker binding; RNA-MaP array; FMN 200 µM where present. The essentials:
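The titrant was SNAP-549-labelled MS2 coat protein, run from 0.7 or 1.5 nM in doubling steps to 3 µM. It was applied to designs transcribed by stalled E. coli RNA polymerase on Illumina sequencing-chip clusters, without ligand first and then with constant ligand, in 100 mM Tris-HCl pH 7.5, 80 mM KCl, 4 mM MgCl2, BSA, DTT, yeast tRNA and Tween-20. The apparent Kd is the median of filtered per-cluster binding-curve fits, with green signal normalised to red-channel RNA signal and control-cluster median Fmax.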

Setting [1] is: designed as: OFF switch for flavin mononucleotide, no ligand.
Setting [2] is: ligand present: flavin mononucleotide, designed as: OFF switch for flavin mononucleotide.
The mark [3] stands for this setting: designed as: ON switch for flavin mononucleotide, no ligand.
The mark [4] stands for this setting: ligand present: flavin mononucleotide, designed as: ON switch for flavin mononucleotide.

The apparent Kd is a dissociation constant that holds for the conditions of the assay. Turning to “GCCUCAGAAUUAAUUGUGAGAGGCAGAAGGCUAUAUCUCGUGGUAAACAUGAGGAUCACCCAUGUAGAGGAUAUGCUAUUACAG”, the “apparent Kd” value is, setting by setting: under setting [1], 8.25 nM; under setting [2], 9.99 nM.

With “CGCCAUUUAACAACGGCGCGGUCGAGAAGGGUACAUGAGGAUCACCCAUGUCACGUUCCUCCUGUACAGGAUAUCGUACGGGUA”, the “apparent Kd” value reads like this: under setting [1], 67 nM; under setting [2], 146 nM.

For “UAGAUGGGAGGAUAUACAUAGAUACAGAUUCAUGUAGUGCUACAUGAGGAUCACCCAUGUAGAAGGCCCGUCUU”, the “apparent Kd” value reads like this: under setting [1], 33 nM; under setting [2], 355 nM.

On to “CUUUCGUUAGCAGGAUAUGGACAGGCCUGUCCGUCUUGAGUCUGUAACAUGAGGAUCACCCAUGUCCAGAAGGGCUCGAAGGGA”, for which the “apparent Kd” value is, setting by setting: under setting [1], 8.04 nM; under setting [2], 15 nM.

On to “AGGGUGGGCUCAGGAUAUCAGGAAGAGAUGUGGACAUGAGGAUCACCCAUGUACCAGUGUUGUUAUGAGAAGGGAGAUACUGUA”, for which the “apparent Kd” value is, setting by setting: under setting [3], 52.3 nM; under setting [4], 28.8 nM.

Consider “ACCAGGCGAGGAUAUACUUAGAUUUUUUCGUUUAGUCUCGAACAUGAGGAUCACCCAUGUAGAAGGUGCUUCAC”, for which the “apparent Kd” value runs as follows: under setting [1], 49.9 nM; under setting [2], 42.7 nM.

Turning to “AGUAGAUCAGGAUAUACAUAAAUGAUAAUUAUGUAACUUCAACAUGAGGAUCACCCAUGUAGAAGGGAUCUACA”, the “apparent Kd” value came to 16.3 nM under setting [1] and 15 nM under setting [2].

Regarding “AUCAGCUCGUCAGGAUAUACGUCACUGCGUCAGCAGAGUGGUAAGAUCACAUGAGGAUCACCCAUGUAGAAGGGACGAGCUGAU”, the “apparent Kd” value under setting [1] came to 39.5 nM and the “apparent Kd” value under setting [2] was determined as 421 nM.

As for “GGAGGACAUGAGGAUCACCCAUGUGGAUGGGCGCUAGGAUAUGCGUGCGGGAAGAGUGGAGCAGAAGGAGUGGGUU”, the “apparent Kd” value reads like this: under setting [3], 48.3 nM; under setting [4], 42.2 nM.

Turning to “AAACAGCGAAGAUAAUAAUGAAUACAUGAGGAUCACCCAUGUAAGGAUAUCGUCAGGAAUACUGACGAGAAGGUACAUACGCUG”, the “apparent Kd” value runs as follows: under setting [1], 16 nM; under setting [2], 22.4 nM.

For “AGUUAAUAUCGAGGAUAUCCUCAUAGACAUGAGGAUCACCCAUGUUAACAUGGAGAAGGCGAUAUUAACAGCAUGUUACAUGCA”, the “apparent Kd” value is 231 nM under setting [3] and 26.8 nM under setting [4].

Turning to “ACAUGACAUGAGGAUCACCCAUGUGAGGAUAUGCGAAAAAAAAAAAAAAAAAAAAAAAGCAGAAGGCACAAAAA”, the “apparent Kd” value worked out at 180 nM under setting [1] and 280 nM under setting [2].

In the case of “UGGUAACAUGAGGAUCACCCAUGUCAAGAGAAUCAAGGAUAUGGUAAGUAAUAAGAGAAUCUAGAAGGUGAAGUUG”, the “apparent Kd” value was determined as 96.2 nM under setting [3] and 69.1 nM under setting [4].

On to “AUCAGCUCGUGAGGAUAUACAUGAUAGAUCGAUUAAUUAAUUAAUUUAACAUGAGGAUCACCCAUGUAGAAGGCACGAGCUGAU”, for which the “apparent Kd” value came to 56.1 nM under setting [1] and 61.7 nM under setting [2].

For “CGCUACGUUUCGUAGCAGCUAGGUGAGGAUAUUCAAUUUUUCACAUGAGGAUCACCCAUGUAUGUGAAGAAGGCGCCUAGAAAG”, the “apparent Kd” value amounted to 11.8 nM under setting [3] and 5.64 nM under setting [4].

As for “AUUUAUGGCCAGAAGGACAUGAGGAUCACCCAUGUAGGAUAUGGACGAUUUUGCUCGGCGGUUCGUUAAGAAAGCACCGGUGGU”, the “apparent Kd” value is, setting by setting: under setting [3], 16.5 nM; under setting [4], 7.39 nM.

As for “AUUAUAUAGUCAGGAUAUAGAAUAUUAUUUUAACAUGAGGAUCACCCAUGUAACCUUAUGUGUAGCUAGAAGGGACAUUUAUUA”, the “apparent Kd” value reads like this: under setting [1], 85.5 nM; under setting [2], 131 nM.

Regarding “GAAGCACAUGAGGAUCACCCAUGUGAGGAUAUCCGUCUGGUCCGGCCGGGCCAGUACCGGAGAAGGCGCGUCGA”, the “apparent Kd” value under setting [1] was 34.7 nM and the “apparent Kd” value under setting [2] is 29.7 nM.

Turning to “GGUUGGCGAGGAUAUACAUGAGGAUCACCCAUGUGGUCCUGAGGCUGAUCAAGCCUAUGUAGAAGGCGCAAAUC”, the “apparent Kd” value reads like this: under setting [1], 215 nM; under setting [2], 38.1 nM.

Turning to “CGGGAGUCAGGAUAUACGAACAUGUCGCCAGAUGUCAUGGUACAUGAGGAUCACCCAUGUAGAAGGGAGGAGAU”, the “apparent Kd” value under setting [1] stood at 139 nM and the “apparent Kd” value under setting [2] was 103 nM.

Take “AUCAGCUCGUCAGGAUAUACGUCACUGCUUCGGCAGUGUGGUAAGAUCACAUGAGGAUCACCCAUGUAGAAGGGACGAGCUGAA”: the “apparent Kd” value came out at 13.3 nM under setting [1] and 259 nM under setting [2].

In the case of “UCGUGCCGGGUUACGAUCGACCCACAUGAGGAUCACCCAUGUAGAAGGACCAGCGUCGGCCCUUGGUAGGAUAUACAUGAAAUC”, the “apparent Kd” value is, setting by setting: under setting [1], 106 nM; under setting [2], 135 nM.

For the sequence “AGCUGUGGCCGAGGAUAUCUAUUAAUCCAAACCGAAAUAUAAUCGGACAUGAGGAUCACCCAUGUAGAGAAGGCGGUCUCAGCA”, the “apparent Kd” value under setting [1] is 72 nM and the “apparent Kd” value under setting [2] stood at 77.2 nM.

“UUAUUUAGGUAGGAUAUCGAUACUAAUUACUAUCGAGAAGGGUCUACAUGAGGAUCACCCAUGUUAGCAUGUUU”: the “apparent Kd” value under setting [1] came to 27.2 nM and the “apparent Kd” value under setting [2] came to 25.5 nM.

“AAAAUGAGUCAAGGAUAUCCGAGCAGAAUGCUAGGAGAAGGUGACAUGAGGAUCACCCAUGUCUCUCCGAGCAUGGUAUUCUCA”: the “apparent Kd” value was 27.1 nM under setting [1] and 31.9 nM under setting [2].

As to “CGACAUUACACAGGAUAUCCUCGACUUUGUCGAGGAGAAGGGUGUAAACAUGAGGAUCACCCAUGUAUAAUGUCGAAAUAUAAU”, the “apparent Kd” value reads like this: under setting [3], 221 nM; under setting [4], 28.9 nM.

Regarding “AAAGACAGACAUGAGGAUCACCCAUGUUACGAAGAUACUGGGAGAAGGGCGAUUGCAAAGCAAUCGCAGGAUAUUCGUAUUGUC”, the “apparent Kd” value was found to be 25.8 nM under setting [3] and 13.2 nM under setting [4].

As for “UUUUUGUCAGGAUAUGACUAGAUGCACGUUAGUGUGUUUACUUAGAAGGGACAUGAGGAUCACCCAUGUAUUCC”, the “apparent Kd” value by setting is: under setting [1], 28.9 nM; under setting [2], 24.1 nM.

As to “UUUUAACAUGAGGAUCACCCAUGUGAGGAUAUCGAAAUUUAUAUUAAUAUUAAUAUUUCGAGAAGGCACAUUUU”, the “apparent Kd” value was found to be 142 nM under setting [1] and 154 nM under setting [2].

In the case of “CCGGAAAUAGAGGAUAUCGUACUGGAUACAGUACGAGAAGGCUAUACAUGAGGAUCACCCAUGUGUCCUACCGG”, the “apparent Kd” value came to 16.9 nM under setting [1] and 36 nM under setting [2].

Consider “CACUCACAUGAGGAUCACCCAUGUCCUAGCAGGUCAGGAUAUAGCUCGGAUGCGUUGAGUCUAGAAGGGACACGUU”, for which the “apparent Kd” value is, setting by setting: under setting [3], 96.7 nM; under setting [4], 62.5 nM.

Take “GUACUACAUGAGGAUCACCCAUGUACAAAGGUACGAGGAUAUGCAUGUACGAAAGUAUAUGCAGAAGGCGUAGUAC”: the “apparent Kd” value under setting [3] turned out to be 25.8 nM and the “apparent Kd” value under setting [4] worked out at 21.7 nM.

Take “UUCAGGGAUCAAGGAUAUCUAUAAACAUGCGGACAUGAGGAUCACCCAUGUUGAUUACCCAUGUGGGAGAAGGUGAACAUGAGG”: the “apparent Kd” value runs as follows: under setting [3], 44.7 nM; under setting [4], 20.6 nM.

As for “AUCAUGAGAGGAUAUACAUGAGGAUCACCCAUGUUGUUAACACCAUGAGCUCAUUUACGUAGAAGGCUCAUUUG”, the “apparent Kd” value worked out at 28.1 nM under setting [1] and 51.9 nM under setting [2].

As for “CGUAGGAUCCAGAAGGCAUGAAACAUGAGGAUCACCCAUGUCAAAUACAUGAGGAUAUGGAUCCUACGAAAAGUGCGAAAGCAC”, the “apparent Kd” value under setting [3] came out at 3.95 nM and the “apparent Kd” value under setting [4] came to 3.84 nM.

“CGACGUUGGGAGAAGGAGUAAAAUACAUGAGGAUCACCCAUGUCAGGUGCUAGGAUAUCCUCGCGUGGCAGGGUCGGCCCGUGU”: the “apparent Kd” value was determined as 97.2 nM under setting [3] and 32.7 nM under setting [4].

For “UCUACAUAAAUUCAUCAAUACAGAAAGGAUAUGAGAUACAUGAGGAUCACCCAUGUGCAUGGGAAUUAGAAGGUUCAAUUAACU”, the “apparent Kd” value under setting [1] turned out to be 98.5 nM and the “apparent Kd” value under setting [2] worked out at 67.2 nM.

Consider “AAAGACAGAGGAUAUGCACGCCGACCCGGGCGGGAAGUCGGACAUGAGGAUCACCCAUGUAGAAGGCUGAGAAA”, for which the “apparent Kd” value under setting [1] was determined as 11.3 nM and the “apparent Kd” value under setting [2] was found to be 14.8 nM.

Take “UAUUUGUCAGGAUAUGAGUCGUAGAACAAUAGUACUACGUCUCAGAAGGGACAUGAGGAUCACCCAUGUGCCUC”: the “apparent Kd” value is 25.5 nM under setting [1] and 217 nM under setting [2].

Take “AGUGCGUAUGUGAGGAUAUGCUGGUCCUUGGCUCGGCAGAAGGCACAUGAGGAUCACCCAUGUGGUGUCGUACU”: the “apparent Kd” value under setting [1] was determined as 239 nM and the “apparent Kd” value under setting [2] came out at 47.1 nM.

As to “AGCUAGUCAGGAUAUACAUGAGGAUCACCCAUGUAAACUUUUAGUUUAAUUUGAAUGUGUAGAAGGGACAUAAA”, the “apparent Kd” value was found to be 21.7 nM under setting [1] and 24.1 nM under setting [2].

As for “UGCUAGAACCUAGGAUAUCCUGGGUUGGUGGUGCUUGAUGACCGGACAUGAGGAUCACCCAUGUAGGAGAAGGAGGUUGUUAAG”, the “apparent Kd” value reads like this: under setting [1], 60.6 nM; under setting [2], 112 nM.

Take “GAUUAACAUGAGGAUCACCCAUGUGAGGAUAUGAACUAGACCACUUACCCGAUAUUGUUCAGAAGGCGCAUUCU”: the “apparent Kd” value under setting [1] is 34.1 nM and the “apparent Kd” value under setting [2] turned out to be 39.5 nM.

In the case of “UACAGACAUGAGGAUCACCCAUGUAAGGAUAUCGGUACCGAUGGCAUAAUCUGCUCGGCGAGAAGGUACAGUGU”, the “apparent Kd” value reads like this: under setting [1], 22.6 nM; under setting [2], 24.9 nM.

Take “AGGUUGUGAGGAUAUUAGUUUUAUGAUUGGAGGAGUUUGGCUGAGAAGGCACAUGAGGAUCACCCAUGUAGAUC”: the “apparent Kd” value runs as follows: under setting [1], 61.9 nM; under setting [2], 124 nM.

Consider “UUAUUUAUGCAAGGAUAUCAAUUAUAUACAAAUCCAACAUGAGGAUCACCCAUGUUUUAUUUUUUUGAGAAGGUGUAUUGUCAG”, for which the “apparent Kd” value is, setting by setting: under setting [3], 36.1 nM; under setting [4], 40.5 nM.

For “AAGUAUAGAGGAUAUAGUGAGUACUACAUGAGGAUCACCCAUGUUCUUCAAAACGUAUUUCUAGAAGGCUGUUAAA”, the “apparent Kd” value was 45.3 nM under setting [1] and 86.7 nM under setting [2].

With “GAGUGGAAGGCCGCUACAUGAGGAUCACCCAUGUGCUAAGCACAGGAUAUCGCGUGGGCCCGACGCGAGAAGGGUGACGGCCUG”, the “apparent Kd” value under setting [3] was found to be 582 nM and the “apparent Kd” value under setting [4] turned out to be 246 nM.
